Assay outcomes deposited in PubChem BioAssay by several laboratories.
Shown are actives, neighbours in structure and some others; about 1.4% of the full set was active somewhere.
DDE Tn6 FP inh = disrupts Tn6 cyclic peptide binding to fibrin D-Dimer-E complex. P02675. Fibrin DD(E) TRITC-Tn6 fluorescence polarization displacement. inhibition, % at 8.3 µM. 370,000 compounds, 0.21% hits. AID 720509;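 active = inhibition above a per-campaign cutoff: mean of compounds within control limits plus 3 SD, cut at about 15% in these data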;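 note: 0% = median of all compound wells on the plate and 100% = blocking peptide control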
CAL PDZ FP-1 = inhibitors of human CAL PDZ peptide binding; 300,000 compounds, 0.92% hits; Q9HD26; inhibition, % at 24.9 µM; purified CAL PDZ, TMR-peptide fluorescence polarization, 1 h;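 active = mean inhibition of at least 30% with at least half of replicates also reaching 30%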;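 note: 0% = DMSO neutral control and 100% = excess unlabeled competitor peptide PRC23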
CAL PDZ FP-2 = inhibitors of human CAL PDZ peptide binding | Q9HD26 | purified CAL PDZ, TMR-peptide fluorescence polarization, 1 h | inhibition, % at 20 µM | 330,000 compounds, 0.02% hits | AID 504414;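 active = highest replicate inhibition of at least 40%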;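 note: plate controls were DMSO neutral control wells for no effect and unlabeled competitor peptide control wells for full effect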
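Test system: tagged CAL PDZ domain / Buffer or medium: sodium phosphate/NaCl buffer pH 7.4 with TCEP, IgG, Thesit / Reagent: TMR-labelled reporter peptide T*-PRC34 bound in PDZ groove / Compound dosing: single point, 20 µM / Schedule: 1 h incubation at room temperature before polarization reading / Technique: fluorescence polarization (mP) / Benchmarks: unlabelled peptide, DMSO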
Arrestin-AP2 inh = blocks beta-arrestin peptide binding to AP2 adaptin. FITC-arrestin peptide / GST-AP2 beads, flow cytometry; AP2 beta2 appendage carries R879A mutation. 340,000 compounds, 0.31% hits. inhibition, % at 10 µM. AID 504490;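 active = inhibition above a set limit, near 3 SD of compounds lacking own fluorescence, cut at about 54% in these data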;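 note: plate controls were DMSO wells for no effect and 5 µM unlabelled arrestin peptide for full effect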
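system = GST-tagged AP2 beta2-adaptin appendage (R879A) on 4 µm glutathione beads | reagent = FITC-labelled arrestin peptide probe, 50 nM final | schedule = compound with beads 12 min RT, then probe 1 h RT | signal = HyperCyt-sampled flow cytometry, FL1 channel, ex 488/em 535 nm | read-out = percent response from loss of bead-bound FITC fluorescence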
Tn7 DDE FP = disrupts Tn7 cyclic peptide binding to fibrin D-Dimer-E complex; P02675; FP displacement of FITC-Tn7 peptide from fibrin DD(E); 0% = median of compound wells per plate; inhibition, % at 8.3 µM; 370,000 compounds, 0.13% hits;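 active = inhibition above the mean of compounds falling within the control limits plus 3 SD of them, cut at about 14% in these data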;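 note: 0% = plate median of compound wells and 100% = 10 µM Aha-Tn7 peptide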
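Assay system: human fibrin DD(E). Input: DD(E) 2 µM final. Medium: Tris buffer with calcium and detergent, pH 7.8. Compound dosing: single point at 8.3 µM. Timing: 10 min plus 3 h, room temperature. Technique: fluorescence polarization of the labelled Tn7 tracer. Read-out: percent inhibition. Replicates: singlicate testing.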
Arr-AP2 CP1 = blocks beta-arrestin peptide binding to human AP2; 1,300 compounds, 2% hits; GST-AP2 beads, FITC arrestin peptide binding, flow cytometry; GST-fused beta2-adaptin appendage, R879A mutant; shares compounds with Arrestin-AP2 inh; inhibition, % at 10 µM; AID 504908;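 active = inhibition above a set limit, roughly 3 SD of non-fluorescent compound noise, cut at about 38% in these data; inactive = inhibition at or below that limit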;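 note: loss of bead fluorescence from 50 nM FITC arrestin peptide bound to appendage; 0% = negative control wells and 100% = excess unlabelled arrestin peptide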
Target sequence (P63010 whole entry, looked up, the tested form may be a part, one chain of several): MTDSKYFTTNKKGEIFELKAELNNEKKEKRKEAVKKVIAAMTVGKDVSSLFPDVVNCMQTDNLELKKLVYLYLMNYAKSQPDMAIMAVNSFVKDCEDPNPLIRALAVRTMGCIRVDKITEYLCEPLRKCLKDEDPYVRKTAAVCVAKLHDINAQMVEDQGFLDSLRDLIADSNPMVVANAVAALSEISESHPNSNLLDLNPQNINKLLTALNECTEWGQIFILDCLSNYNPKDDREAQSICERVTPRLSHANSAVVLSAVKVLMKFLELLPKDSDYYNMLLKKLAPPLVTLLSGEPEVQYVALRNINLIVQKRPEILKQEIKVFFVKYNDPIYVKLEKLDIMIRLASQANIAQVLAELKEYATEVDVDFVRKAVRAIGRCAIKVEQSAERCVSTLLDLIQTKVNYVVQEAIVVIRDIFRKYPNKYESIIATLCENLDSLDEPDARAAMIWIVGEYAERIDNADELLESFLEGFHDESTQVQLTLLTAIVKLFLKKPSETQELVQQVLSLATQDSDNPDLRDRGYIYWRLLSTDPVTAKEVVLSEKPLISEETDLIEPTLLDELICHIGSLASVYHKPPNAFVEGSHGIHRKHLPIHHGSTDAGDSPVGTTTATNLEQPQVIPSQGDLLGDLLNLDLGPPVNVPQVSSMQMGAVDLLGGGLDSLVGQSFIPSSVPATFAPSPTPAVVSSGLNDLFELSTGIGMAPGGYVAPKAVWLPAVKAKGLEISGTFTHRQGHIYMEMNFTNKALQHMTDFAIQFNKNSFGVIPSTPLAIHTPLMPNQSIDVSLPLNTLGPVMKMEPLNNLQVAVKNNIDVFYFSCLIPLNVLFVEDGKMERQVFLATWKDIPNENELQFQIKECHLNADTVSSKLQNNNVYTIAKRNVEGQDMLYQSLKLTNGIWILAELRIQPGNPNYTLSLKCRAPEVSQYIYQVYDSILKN
GST GSH counter = disrupts GST binding to glutathione beads, arrestin-AP2 artifact; inhibition, % at 10 µM; shares compounds with Arrestin-AP2 inh; 1,300 compounds, 2% hits; AID 588338; GST-fluorescein binding to GSH beads, fluorescence, counter-screen;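 active = inhibition above 50%, about 3 SD of the inhibition seen with non-fluorescent compounds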;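 note: fluorescein maleimide labelled GST captured on 4 micron glutathione beads; higher means more loss of bead fluorescence from quenching or blocked binding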
The depositor's hits bear a star; nt = not tested or not shown.

SMILES	DDE Tn6 FP inh	CAL PDZ FP-1	CAL PDZ FP-2	Arrestin-AP2 inh	Tn7 DDE FP	Arr-AP2 CP1	GST GSH counter
COc1cccc(NC(=O)CC(C)=O)c1	-2	-2	1	57*	-2	-5	-10
CCOc1ncccc1C(=O)Nc1cc(S(=O)(=O)N2CCOCC2)ccc1OCC(F)(F)F	9	nt	-2	29	0	1	9
Cc1ccc(-c2cccc3[nH]cc(C)c23)s1	-4	nt	nt	nt	-4	nt	nt
CC(C(=O)Nc1ccc2c(c1)OCO2)c1ccc([N+](=O)[O-])cc1 (stereo not given)	4	2	-4	65*	0	2	-2
CC(C)Cn1c(N)c(C(=O)COC(=O)C2=COCCO2)c(=O)n(C)c1=O	-6	-1	0	10	4	nt	nt
O=C(Cn1c(=O)[nH]c2ccccc2c1=O)Nc1ccc2c(c1)OCO2	2	-2	-2	-2	7	1	0
O=c1oc2ccccc2c2c1C(c1ccc(Cl)cc1)Nc1ccc3ccccc3c1-2 (stereo not given)	9	-4	-2	85*	-11	-5	-1
COc1cccc(CN(C)CC(=O)Nc2cc3oc4ccccc4c3cc2OC)c1	4	0	-2	3	-4	1	0
O=C(Nc1ccc(F)cc1)OCc1cn(Cc2cc(F)cc(F)c2)nn1	-1	nt	nt	nt	-2	nt	nt
Cc1ccc(Cn2cnc3c(cnn3C(C)(C)C)c2=O)cc1	-3	1	-1	2	2	nt	nt
COc1ccc(-c2nc(CN3CCN(C(=O)c4ccco4)CC3)c(C)o2)c(OC)c1C	0	0	-3	54*	-1	-8	-2
Cc1nc2ccc(NC(=O)c3ccc4ccccc4n3)cc2s1	-6	-4	-1	65*	2	-7	-2
COCCNC(=O)c1cccc(S(=O)(=O)N2CC3(C)CC2CC(C)(C)C3)c1 (stereo not given)	5	-2	0	63*	3	-2	1
CCOC(=O)c1c(NC(=O)c2ccc(Br)o2)sc(C)c1CC	5	nt	-3	98*	2	0	-10
O=c1[nH]c2ccc(NC(=S)Nc3ccccc3Cl)cc2[nH]1	-3	nt	-1	55*	-2	3	-4
Cn1c(=O)c2nc(-c3ccccc3)c(-c3ccccc3)nc2n(C)c1=O	-1	66*	-6	8	0	nt	nt
CC(Cc1ccccn1)NC(=O)c1ccc(OC2CCN(Cc3ccccn3)CC2)cc1 (stereo not given)	-2	-3	-2	62*	-3	11	1
COC(=O)C1CN(CC(C)C)CCS(=O)(=O)N1Cc1cccc(Cl)c1 (stereo not given)	-9	nt	nt	nt	-3	nt	nt
COc1cccc(NC(=O)CC(=O)c2ccccc2)c1	-8	-1	0	63*	-2	-1	-8
COc1cccc(NC(=O)CN(C)CC(=O)NCc2ccco2)c1	7	-3	-1	11	-8	nt	nt
COc1ccc(C(=O)Nc2cc3c(cc2N2CCOCC2)n(C)c(=O)n3C)cc1OC	nt	nt	0	2	nt	-20	-13
CC(COc1ccc(S(C)(=O)=O)cc1)CN1CCC(C(O)(c2ccccc2)c2ccccc2)CC1 (stereo not given)	4	nt	nt	nt	-9	nt	nt
CC(C)(C)OC(=O)NCc1cc(F)ccc1/C=C/S(=O)(=O)NC1CCCC1	-7	nt	nt	nt	0	nt	nt
C=CCN1C(=O)c2[nH]nc(-c3ccccc3)c2C1c1ccc(C)cc1 (stereo not given)	-4	nt	nt	nt	5	nt	nt
